Assay outcomes deposited in PubChem by Broad Institute.
Hits are enriched below; roughly 3% of the tested compounds scored in any of these assays.
Wnt bcat act: activators of Wnt/beta-catenin signaling; Wnt/beta-catenin reporter cell assay, activator, plate reader; activation, % at 9.35 µM; 300,000 compounds, 1.2% hits; AID 743398; in the data active means activation above about 30%, passing the limit was not always enough; inconclusive means no clear call, values can overlap the other calls;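 further: 0% = neutral control wells and 100% = positive control wells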
MITF TRPM1 HTS: MITF TRPM1 promoter activation in melanoma cells; 300,000 compounds, 0.75% hits; SK-MEL-5 TRPM1-promoter luciferase, 24 h; % of positive control, neutral wells = 0; AID 588334; activation, % at 12.5 µM;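 active means mean activation of at least 80% with every replicate also reaching 80%; inconclusive means mean reaches 80% but some replicate falls short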;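 further: 0% = neutral control wells and 100% = parthenolide positive control wells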
Xi reactivation: activators of X-chromosome reactivation in mouse fibroblasts; XiGFP mouse fibroblasts, % GFP-positive cells imaging, 3 d; cells co-treated with 5-aza-dC sensitizer; scaled so ellipticine positive control = 100%; activation, % at 7.58 µM; 360,000 compounds, 0.055% hits;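 active means mean normalized replicate activation at least 10% and every replicate at or above 10%; inconclusive means only one of the two criteria met; inactive means mean below 10% and not all replicates reach 10%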;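 further: 0% = median of on-plate neutral control wells and 100% = ellipticine 6 µM median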
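Assay system: SV40-immortalized XiGFP fibroblast cells, line 68-5-11; buffer or medium: DMEM plus 5-aza-dC sensitizer; compound: one concentration, pinned; timing: compounds 3 days, fix/stain 15 min at room temperature; benchmarks: positive control ellipticine, 6 µM final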
NSD2 HMT inh: NSD2 (human) methyltransferase inhibition; inhibition, % at 12.5 µM; NSD2 peptide methylation, AlphaScreen, 120 min; 310,000 compounds, 0.54% hits; AID 743445; in the data active means inhibition above about 50%
CASP6 VEID inh: inhibitors of human caspase-6; P55212; inhibition, % at 12.5 µM; 350,000 compounds, 0.53% hits; purified caspase-6, Z-VEID-R110 cleavage fluorescence;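 active means mean inhibition across replicates at least about 35%, with every replicate also reaching that limit, limit read from the data; inconclusive means only one of the two criteria met; inactive means neither criterion met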;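 further: 0% = median of neutral control wells and 100% = no fluorescence left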
Target sequence (P55212 24-179 limits assumed): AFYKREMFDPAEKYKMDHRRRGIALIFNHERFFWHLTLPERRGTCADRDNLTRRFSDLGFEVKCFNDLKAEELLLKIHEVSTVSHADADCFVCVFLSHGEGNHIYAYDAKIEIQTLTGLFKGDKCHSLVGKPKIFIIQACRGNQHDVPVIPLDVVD
Target sequence (P55212 194-293 limits assumed): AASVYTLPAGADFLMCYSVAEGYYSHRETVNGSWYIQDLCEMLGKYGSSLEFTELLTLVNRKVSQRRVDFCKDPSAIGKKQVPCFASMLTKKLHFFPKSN
esBAF inh: SWI/SNF esBAF complex inhibition; mouse ES cells, Bmi1-luciferase knock-in reporter, 24 h; 100% = twice the neutral-well signal; reporter increase, % at 12.5 µM; 350,000 compounds, 2% hits; AID 602393; in the data active means activation above about 40%; inconclusive means no clear call, values can overlap the other calls;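 further: 0% = median of the plate's neutral control wells and 100% = double that signal; a rise in the Bmi1 reporter signal indicates esBAF inhibition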
An asterisk follows results filed as active; u = inconclusive; x = not tested or not shown; + = active, no number.

SMILES	Wnt bcat act	MITF TRPM1 HTS	Xi reactivation	NSD2 HMT inh	CASP6 VEID inh	esBAF inh
CCN(C[C@@H]1[C@@H](c2ccccc2)[C@@H](CO)N1CC1CC1)C(=O)c1ccccc1F	x	x	0	x	0	x
O=C(NCc1ccc(CNC(=O)c2ccco2)cc1)c1ccco1	0	-7	0	-1	-8	-1
O=C(NNc1nc2cc3c(cc2s1)OCO3)c1cccc(F)c1	6	56	0	x	1	47*
O=C(NCCCN1CCCC1=O)Nc1cc(Cl)ccc1Cl	2	-8	0	14	-7	x
COc1cc(N2Cc3ccccc3C2)ccc1C=O	7	x	0	3	1	51*
COCC(=O)N(C)C[C@@H]1Oc2cc(-c3ccc(OC)cc3)ccc2S(=O)(=O)N([C@H](C)CO)C[C@H]1C	x	x	-1	x	3	-2
Cc1cc(C)n(CC(C)NC(=O)c2cc(COc3ccc(F)c(F)c3)on2)n1 (centres undefined)	12	67	0	-2	2	62*
CC1(C)CC(=O)C=C(c2ccc(OC(F)(F)F)cc2)C1	-4	22	0	x	-5	-4
COc1cccc(-c2cc(C(=O)N3C(C)CCCC3C)no2)c1 (centres undefined)	x	u	x	-16	x	49*
O=C(NC1CCCCC1)C(c1ccnc2ccccc12)N1CCc2ccccc2C1 (centres undefined)	3	x	x	x	76*	5
COc1ccc2cc(CCNC(=O)c3cccs3)c(=O)[nH]c2c1	51*	90*	0	x	2	72*
COCC(=O)N1CC[C@H]2[C@H](CO)Nc3ccc(-c4cccc(C(=O)N(C)C)c4)cc3[C@H]21	x	x	0	x	x	-4
CN(C)C(=O)c1cccc(-c2ccc3c(c2)[C@@H]2[C@@H](CCN2C(=O)c2ccccc2F)[C@@H](CO)N3)c1	x	x	0	x	x	5
Cc1nn(-c2nc3ccccc3[nH]2)c(N)c1-c1ccccc1	55*	68	x	15	x	x
O=C(Nc1ccc(F)cc1)N[C@@H]1CC[C@@H](CC(=O)N2CCCCC2)O[C@H]1CO	x	x	0	x	-1	1
COc1ccc(N2Cc3cccc(C(=O)O)c3C2=O)cc1	x	4	x	x	x	4
CCN1CCN(C(=O)c2cc(COc3ccc(C(C)=O)cc3OC)on2)CC1	38*	75	0	-1	1	71*
O=C(N/N=C/c1coc2ccccc2c1=O)c1cc(Br)ccc1O	0	-8	0	4	43*	x
Fc1ccccc1OCCCCN1CCCCC1	-1	+	0	4	-10	6
O=C(Nc1ccc(CN2CCCCC2)cc1)Nc1ccccc1Cl	x	73	1	3	-14	x
CCc1noc(C)c1C(=O)NCCc1ccccc1	34*	46	0	0	-2	x
Cc1cc(C)cc(NC(=O)c2cc(C)n(Cc3cccs3)c2C)c1	2	103*	0	-2	-2	38
O=C(NCCc1cnn(-c2ccccc2)c1)c1cc(COc2c(F)cccc2F)on1	38*	46	0	0	-1	x
CN(Cc1ccccc1)C(=O)CN1C(=O)c2ccccc2C1=O	1	x	1	3	3	-2
COc1ccc(-c2nn(-c3ccccc3)cc2/C=N/Nc2cccc(C(=O)O)c2)cc1	3	41	0	x	8	47*
SMILES	Wnt bcat act	MITF TRPM1 HTS	Xi reactivation	NSD2 HMT inh	CASP6 VEID inh	esBAF inh
COc1ccc2c3c(n(C)c2c1)[C@@H](CO)N(S(=O)(=O)c1ccc(C)cc1)CC31CN(S(=O)(=O)c2ccc(C)cc2)C1	x	x	0	x	x	x
COc1ccc(NC(=O)c2ccc(-n3cccn3)nc2)c(OC)c1	1	6	x	-3	x	-5
CC(Sc1nnc(N)s1)C(=O)c1c(N)n(C)c(=O)n(C)c1=O (centres undefined)	-2	0	0	-1	5	-1
O=C(/C=C/C=C/c1ccccc1)c1ccco1	40*	16	0	5	4	5
CN1C(=O)c2cc(NC(=O)c3cccc(F)c3)ccc2OC[C@H]2O[C@@H](CC(=O)NCc3ccccc3)CC[C@H]21	x	x	0	x	x	6
O=C(NC(=S)Nc1ccc2nc[nH]c2c1)c1ccccc1	17	102*	0	9	5	55*
O=C(Nc1nc2c(F)c(F)c(F)cc2s1)c1ccco1	25	u	0	-5	-2	53*
CCN1CCN(c2ccc(NC(=O)c3cccc(N4CCCC4=O)c3)cc2)CC1	21	5	0	13	-29	60*
Cc1ccc2cc(NC(=O)Cc3ccccc3)ccc2n1	2	x	0	-1	0	x
